Laboratory results: ChEMBL document CHEMBL4831483, “Discovery and optimization of 2-((1H-indol-3-yl)thio)-N-benzyl-acetamides as novel SARS-CoV-2 RdRp inhibitors” (Eur J Med Chem, 2021)

Key:
[1] = target: T1, Replicase polyprotein 1ab (Severe acute respiratory syndrome coronavirus 2, UniProt P0DTD1); experiment: (§1) Inhibition of SARS-CoV-2 RdRp transfected in human HEK293T cells cotransfected with Cov-Gluc by Gaussia luciferase reporter gene method; format: cell-based
Outline: (§2)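 HEK293T cells were co-transfected with CoV-Gluc reporter plus C-terminally flag-tagged codon-optimized nsp12, nsp7 and nsp8 plasmids (1:10:30:30). After 12 h, cells were re-seeded in 96-well plates at 10^4/well and treated with serially diluted compound. Gaussia luciferase activity in supernatants gave dose-response IC50. Triplicate assays, mean ± SD.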

HEK-293T = experiment: (§3) Cytotoxicity against human HEK293T cells assessed as reduction in cell viability incubated for 24 hrs by CCK8 assay; format: cell-based; conditions: hek-293t, 24 h
Outline: (§4)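 HEK293T cells in 96-well plates were exposed to compound at 0.78–100 μM for 24 h. CCK-8 reagent was then added for 1 h at 37 °C and OD450 read. Viability was normalised to DMSO-only cells to give CC50. Triplicate assays, mean ± SD.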

[2] = target: T1, Replicase polyprotein 1ab; experiment: Inhibition of SARS-CoV-2 RdRp transfected in human HEK293T cells cotransfected nsp12; format: cell-based; outline: as §2
[3] = target: Replicase polyprotein 1ab (Severe acute respiratory syndrome coronavirus 2) (UniProt P0DTD1); experiment: Inhibition of SARS-CoV-2 RdRp transfected in HEK293T cells cotransfected with CoV-Gluc assessed as decrease in plus and minus strand-Gluc RNA levels incubated for 24 hrs by qRT-PCR analysis; format: cell-based; conditions: dose 5-10 µM
Outline: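 HEK293T cells were transfected with CoV-Gluc, nsp12, nsp7 and nsp8 plasmids (1:10:30:30). At 6 h post-transfection, medium was replaced with fresh medium containing compound, and cells were cultured a further 24 h. Total cellular RNA was extracted and CoV-Gluc RNA quantified by real-time qRT-PCR.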

[4] = target: Replicase polyprotein 1ab (Severe acute respiratory syndrome coronavirus 2) (UniProt P0DTD1); experiment: as §1; format: cell-based; outline: as §2
[5] = target: T1, Replicase polyprotein 1ab; experiment: Inhibition of SARS-CoV-2 RdRp transfected in human HEK293T cells cotransfected nsp12 along with nsp14 and nsp10; format: cell-based
Outline: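 HEK293T cell-based Gaussia luciferase RdRp reporter assay. Cells were co-transfected with CoV-Gluc, nsp12, nsp7, nsp8, nsp10 and nsp14 plasmids (1:10:30:30:25:25) so that the nsp14/nsp10 exoribonuclease was present. Gluc activity was measured after compound treatment.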

HEK293T = experiment: Ratio of IC50 for inhibition of SARS-CoV-2 RdRp transfected in human HEK293T cells cotransfected nsp12 along with nsp14/nsp10 to IC50 for inhibition of SARS-CoV-2 RdRp transfected in human HEK293T cells cotransfected with nsp12; format: cell-based; conditions: Severe acute respiratory syndrome coronavirus 2
Human coronavirus OC43 = experiment: Antiviral activity against HCoV-OC43 infected in HCT-8 cells assessed as reduction in viral replication treated 1 hr post infection and measured after 120 hrs post infection by MTS cell proliferation colorimetric assay; format: functional, cell-based
Outline: (§5)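 HCT-8 cells infected with HCoV-OC43 at MOI 0.1, and LLC-MK2 cells infected with HCoV-NL63 strain Amsterdam I at MOI 0.01. Serial compound dilutions were added 1 h post-infection in 2% FBS. Incubation was 120 h at 33 °C in 5% CO2. MTS reagent was then added for 3 h at 37 °C and absorbance read at 490 nm.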

[6] = Antiviral activity against HCoV-NL63 infected in LLC-MK2 cells assessed as reduction in viral replication treated 1 hr post infection and measured after 120 hrs post infection by MTS cell proliferation colorimetric assay; format: functional, cell-based; conditions: Human coronavirus NL63, LLC-MK2; outline: as §5
[7] = as §3; format: cell-based, HEK-293T; conditions: HEK293T cells; outline: as §4

SMILES	IC50 ([1]; read-out: IC50)	CC50 (HEK-293T)	further results
COc1ccccc1CNC(=O)CSc1cn(C)c2ccccc12	9.82 µM	> 100 µM	–
CN(Cc1ccccc1)C(=O)CSc1c[nH]c2ccccc12	–	> 100 µM	IC50 [2]: 4.55 µM; inhibition [3]: Dose-Dependent Effect; inhibition [4]: Dose-Dependent Effect; IC50 [5]: 5.37 µM; Ratio IC50 (HEK293T): 1.18
CCOc1ccccc1CN(OC)C(=O)CSc1c[nH]c2cccc(Br)c12	–	> 100 µM	IC50 [2]: 1.11 µM; inhibition [3]: Dose-Dependent Effect; inhibition [4]: Dose-Dependent Effect; Activity (Human coronavirus OC43): Dose-Dependent Effect; IC50 [5]: 1.89 µM; IC50 [6]: > 50 µM; Ratio IC50 (HEK293T): 1.7
COc1ccccc1CNC(=O)CSc1c[nH]c2cccc(Br)c12	8.71 µM	> 100 µM	–
COc1ccccc1CNC(=O)CSc1c[nH]c2ccc(Br)cc12	10.7 µM	> 100 µM	–
O=C(CSc1c[nH]c2ccccc12)NCc1ccccc1	6.81 µM	> 100 µM	–
O=C(CSc1c[nH]c2cccc(Br)c12)NCc1ccc(Cl)c(Cl)c1	7.21 µM	> 100 µM	–
CN(C)CCOc1ccc(CNC(=O)CSc2c[nH]c3ccccc23)cc1	9.08 µM	> 100 µM	–
CN(Cc1ccccc1)C(=O)CSc1c[nH]c2c(Br)cccc12	20.9 µM	52.5 µM	–
COc1ccccc1CNC(=O)CSc1c[nH]c2c(-c3ccccc3)cccc12	–	95.5 µM	IC50 [2]: 1.65 µM; inhibition [3]: Dose-Dependent Effect; inhibition [4]: Dose-Dependent Effect; IC50 [5]: 2.18 µM; Ratio IC50 (HEK293T): 1.32
O=C(CSc1c[nH]c2c(Br)cccc12)NCc1ccc(Cl)c(Cl)c1	4.55 µM	> 100 µM	–
COc1ccccc1CNC(=O)CSc1c[nH]c2c(Br)cccc12	7.08 µM	72.4 µM	–
Cn1cc(SCC(=O)NCc2ccc(Cl)c(Cl)c2)c2ccccc21	7.5 µM	> 100 µM	–
CCC(CC)COC(=O)[C@H](C)N[P@](=O)(OC[C@H]1O[C@@](C#N)(c2ccc3c(N)ncnn23)[C@H](O)[C@@H]1O)Oc1ccccc1	–	–	inhibition [3]: Dose-Dependent Effect; CC50 at 24 h [7]: > 100 µM
COc1ccccc1CN(C)C(=O)CSc1c[nH]c2ccccc12	7.64 µM	> 100 µM	–
COc1ccccc1CNC(=O)CSc1c[nH]c2cc(Br)ccc12	10 µM	> 100 µM	–
CN(Cc1ccccc1)C(=O)CSc1c[nH]c2cccc(Br)c12	4.73 µM	25.1 µM	–
Cn1cc(SCC(=O)N(Cc2ccccc2)Cc2ccccc2)c2ccccc21	12.3 µM	91.2 µM	–
O=C(CSc1c[nH]c2c(Br)cccc12)N(Cc1ccccc1)Cc1ccccc1	7.08 µM	> 100 µM	–
C[C@@H](NC(=O)CSc1c[nH]c2ccccc12)c1ccccc1	6.68 µM	> 100 µM	–
Cn1cc(SCC(=O)NCc2ccc(C(F)(F)F)cc2)c2ccccc21	–	> 100 µM	IC50 ([1]; hek293t): Not Active
O=C(CSc1c[nH]c2cc(Br)ccc12)NCc1ccc(Cl)c(Cl)c1	8.71 µM	67.6 µM	–
O=C(CSc1c[nH]c2ccccc12)N(Cc1ccccc1)Cc1ccccc1	–	> 100 µM	IC50 [2]: 3.35 µM; inhibition [3]: Dose-Dependent Effect; inhibition [4]: Dose-Dependent Effect; IC50 [5]: 4.01 µM; Ratio IC50 (HEK293T): 1.2
CN(C)CCOc1ccc(CNC(=O)CSc2cn(C)c3ccccc23)cc1	8.91 µM	> 100 µM	–
O=C(CSc1c[nH]c2ccccc12)NCc1ccc(C(F)(F)F)cc1	7.94 µM	> 100 µM	–
O=C(CSc1c[nH]c2ccc(Br)cc12)NCc1ccc(Cl)c(Cl)c1	9.77 µM	> 100 µM	–
O=C(CSc1c[nH]c2cccc(Br)c12)N(Cc1ccccc1)Cc1ccccc1	–	25.7 µM	IC50 [2]: 3.76 µM; inhibition [3]: Dose-Dependent Effect; inhibition [4]: Dose-Dependent Effect; IC50 [5]: 3.85 µM; Ratio IC50 (HEK293T): 1.02
Cn1cc(SCC(=O)NCc2ccccc2)c2ccccc21	26.9 µM	95.5 µM	–
